Experiments:
Assay type in all cases: cell-based
M3 = M3 (Homo sapiens, UniProt P20309); test: Potentiation of ~EC20 ACh, calcium mobilization in M3 CHO cells
Procedure, shortened: (§1)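 Potentiation of an ~EC20 ACh response read as intracellular calcium mobilization in CHO cells expressing single receptor subtypes. M2 and M4 lines are co-transfected with chimeric Gqi5 to couple to calcium, while M3 and M5 lines are used directly. Data are means of independent determinations.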

M1 [1] = molecular target: T1, M1 (Homo sapiens, UniProt P11229); test: ACh CRC fold-shift experiments, calcium mobilization in M1 CHO cells
T1 sequence (P11229 1-460): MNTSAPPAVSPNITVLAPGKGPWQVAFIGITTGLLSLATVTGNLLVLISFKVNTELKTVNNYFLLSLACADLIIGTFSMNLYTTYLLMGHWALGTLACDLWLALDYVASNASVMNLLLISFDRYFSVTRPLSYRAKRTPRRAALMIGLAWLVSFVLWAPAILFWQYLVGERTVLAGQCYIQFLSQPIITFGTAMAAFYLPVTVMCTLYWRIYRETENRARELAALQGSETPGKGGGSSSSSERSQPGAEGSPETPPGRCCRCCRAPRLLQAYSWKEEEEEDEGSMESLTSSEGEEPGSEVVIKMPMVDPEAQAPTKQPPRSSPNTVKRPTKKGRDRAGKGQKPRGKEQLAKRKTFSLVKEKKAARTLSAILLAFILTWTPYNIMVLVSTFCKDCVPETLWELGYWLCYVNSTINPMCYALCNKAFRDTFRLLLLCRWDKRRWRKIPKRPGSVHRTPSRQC
Procedure, shortened: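 ACh concentration-response curve run alone and with the test compound at 10 μM or 30 μM. Intracellular calcium mobilization measured in CHO cells expressing M1. The fold leftward shift of the ACh curve is taken, and intrinsic allosteric agonism is recorded from the response to compound alone. Values are means of at least three independent determinations.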

M5 = molecular target: T2, M5 (Homo sapiens, UniProt P08912); test: Potentiation of ~EC20 ACh, calcium mobilization in M5 CHO cells
T2 sequence (P08912 1-532): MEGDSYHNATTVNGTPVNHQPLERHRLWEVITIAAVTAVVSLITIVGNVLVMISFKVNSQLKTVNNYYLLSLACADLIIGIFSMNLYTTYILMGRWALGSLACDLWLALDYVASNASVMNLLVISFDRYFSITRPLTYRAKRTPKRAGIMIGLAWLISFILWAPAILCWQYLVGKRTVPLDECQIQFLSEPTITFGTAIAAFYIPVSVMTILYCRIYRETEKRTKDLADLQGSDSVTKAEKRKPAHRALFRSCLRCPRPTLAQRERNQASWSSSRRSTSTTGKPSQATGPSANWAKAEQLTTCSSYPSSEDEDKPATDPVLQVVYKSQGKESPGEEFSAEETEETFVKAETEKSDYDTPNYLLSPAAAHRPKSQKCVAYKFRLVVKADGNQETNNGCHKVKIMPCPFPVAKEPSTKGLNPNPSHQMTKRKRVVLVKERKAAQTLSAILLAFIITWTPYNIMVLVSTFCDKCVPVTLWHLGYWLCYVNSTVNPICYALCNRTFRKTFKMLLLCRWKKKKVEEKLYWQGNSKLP
Procedure, shortened: as §1

M2 = molecular target: T3, M2 (Homo sapiens, UniProt P08172); test: Potentiation of ~EC20 ACh, calcium mobilization in M2/Gqi5 CHO cells; details: up to 30 μM
T3 sequence (P08172 1-466): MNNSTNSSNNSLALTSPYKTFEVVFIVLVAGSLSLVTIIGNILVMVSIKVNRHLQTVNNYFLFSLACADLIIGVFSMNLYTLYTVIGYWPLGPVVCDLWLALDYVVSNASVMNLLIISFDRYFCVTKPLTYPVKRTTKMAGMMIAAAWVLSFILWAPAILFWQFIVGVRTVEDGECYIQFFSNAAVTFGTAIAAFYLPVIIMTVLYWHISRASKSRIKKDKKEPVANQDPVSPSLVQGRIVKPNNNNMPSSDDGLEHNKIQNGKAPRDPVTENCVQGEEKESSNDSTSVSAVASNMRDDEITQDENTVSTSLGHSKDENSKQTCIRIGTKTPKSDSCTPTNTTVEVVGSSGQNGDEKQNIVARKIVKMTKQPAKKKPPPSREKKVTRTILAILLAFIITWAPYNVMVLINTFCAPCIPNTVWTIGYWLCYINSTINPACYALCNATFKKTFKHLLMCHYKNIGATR
Procedure, shortened: as §1

M4 = molecular target: T4, M4 (Homo sapiens, UniProt P08173); test: Potentiation of ~EC20 ACh, calcium mobilization in M4/Gqi5 CHO cells; details: up to 30 μM
T4 sequence (P08173 1-479): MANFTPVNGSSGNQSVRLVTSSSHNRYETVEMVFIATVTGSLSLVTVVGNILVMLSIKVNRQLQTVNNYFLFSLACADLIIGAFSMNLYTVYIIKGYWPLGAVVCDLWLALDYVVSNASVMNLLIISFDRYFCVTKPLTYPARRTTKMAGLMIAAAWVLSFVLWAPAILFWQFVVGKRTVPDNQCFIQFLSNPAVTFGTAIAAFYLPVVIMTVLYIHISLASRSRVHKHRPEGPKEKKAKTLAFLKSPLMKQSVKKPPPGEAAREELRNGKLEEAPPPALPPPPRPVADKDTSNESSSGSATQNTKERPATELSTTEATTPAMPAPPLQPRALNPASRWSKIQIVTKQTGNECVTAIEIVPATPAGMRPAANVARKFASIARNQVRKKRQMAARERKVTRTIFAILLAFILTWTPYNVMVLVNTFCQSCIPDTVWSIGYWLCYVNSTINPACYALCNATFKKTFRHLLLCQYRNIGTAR
Procedure, shortened: as §1

M1 [2] = molecular target: T1, M1; details: M1 EC50 ratio

M3, sequence (P20309 whole entry): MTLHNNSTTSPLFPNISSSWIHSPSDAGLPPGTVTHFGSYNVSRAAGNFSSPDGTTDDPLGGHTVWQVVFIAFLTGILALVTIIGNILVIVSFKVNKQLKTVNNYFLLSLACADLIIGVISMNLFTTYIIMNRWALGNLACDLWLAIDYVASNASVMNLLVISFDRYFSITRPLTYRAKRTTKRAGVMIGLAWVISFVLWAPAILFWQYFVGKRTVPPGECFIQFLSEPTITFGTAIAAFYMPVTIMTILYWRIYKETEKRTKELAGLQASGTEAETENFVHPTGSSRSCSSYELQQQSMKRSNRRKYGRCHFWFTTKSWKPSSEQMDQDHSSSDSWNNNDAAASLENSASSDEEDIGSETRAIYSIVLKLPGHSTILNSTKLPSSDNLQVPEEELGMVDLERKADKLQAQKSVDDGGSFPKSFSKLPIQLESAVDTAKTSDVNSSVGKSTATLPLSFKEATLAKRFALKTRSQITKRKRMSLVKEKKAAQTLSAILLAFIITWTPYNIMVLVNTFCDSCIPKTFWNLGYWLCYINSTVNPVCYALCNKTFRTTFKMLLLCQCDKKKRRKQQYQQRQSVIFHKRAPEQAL

SMILES	selectivity versus M3 (M3; CRC in presence of ~EC20 ACh)	Fold-shift of the ACh CRC at M5 (M1 [1]; 10 μM compound)	intrinsic allosteric agonism (M1 [1]; M1 fold-shift experiment, at 30 μM)	selectivity versus M5 (M5; CRC in presence of ~EC20 ACh)	activation of M3 (M3; up to 30 μM)	activation of M2 (M2)	activation of M4 (M4)	Fold-shift of the ACh CRC at M5 (M1 [1]; 30 μM compound)	increase in potency over VU0365137 (9a) (M1 [2])	activation of M5 (M5; up to 30 μM)
Cn1cc(-c2ccc(CN3C(=O)C(=O)c4ccccc43)cc2)cn1 [Compound 9a]	good selectivity	approximately 5 fold	~30%	good selectivity						
Cn1cc(-c2ccc(CN3C(=O)C(=O)c4ccccc43)c(F)c2)cn1 [Compound 12a]					minimal/no activation	minimal/no activation	minimal/no activation	approximately 3 fold	three-fold increase	minimal/no activation
